In ChEMBL document CHEMBL1156295, “In vitro and in vivo photocytotoxicity of boron dipyrromethene derivatives for photodynamic therapy” (J Med Chem, 2010):
Activity calls are given as the source filed them. The rule behind the calls is not given here.

Experiments:
[1] = Cellular uptake in human HSC2 cells assessed as intracellular localization in to mitochondria labeled with rhodamine 123 dye at 100 nM by spinning disk confocal microscopy; format: ADME; details: hsc-2, 0.1 µM
Outline: (§1)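 HSC-2 cells grown on glass coverslips, co-incubated at room temperature for 15–30 min with compound plus probe: ER-Tracker 100 nM, LysoTracker 500 nM or Rh123 100 nM. Rinsed in PBS. XY sections at 0.2 μm imaged; excitation 330–385 nm for ER/Lyso probes, 460–490 nm for Rh123, 520–550 nm for photosensitizer.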

HSC-2 [2] = test: Cytotoxicity against human HSC2 cells after 24 hrs by MTT assay; format: functional, cell-based; details: HSC-2, 24 h
Outline: (§2)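 HL60 at 15000 cells/well; HSC-2 and HK1 at 3000 cells/well, adhered overnight; phenol-red-free medium with 10% FBS. Compound tested at 0.001–100.0 μM from DMSO stock; controls 0.01% DMSO. After 2 h, irradiated with broad-spectrum light at 6.8 mW/cm2, or dark. After 24 h, MTT 4 h at 37 °C, formazan in DMSO, A570. Three determinations, mean ± SD.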

[3] = Phototoxicity against human HK1 cells irradiated with 4.1 J/cm^2 broad spectrum light treated 2 hrs before irradiation measured after 24 hrs by MTT assay; format: functional, cell-based; details: HK-1, light or radiation study; outline: as §2
[4] = Cytotoxicity against human HK1 cells after 24 hrs by MTT assay; format: functional, cell-based; details: HK-1, 24 h; outline: as §2
HSC-2 [5] = test: Induction of apoptosis in human HSC2 cells irradiated with 4.1 J/cm^2 broad spectrum light assessed as viable cells at 0.5 uM after 24 hrs of irradiation by annexin V-FITC staining; format: functional; details: HSC-2, light or radiation study, read-out: Activity
Outline: (§3)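 HSC-2 cells at 50% confluency in dishes, treated 2 h, then irradiated (4.1 J/cm2 broad spectrum) or kept dark. At intervals, floating and trypsinized cells pooled, washed in cold PBS, resuspended at 1 × 10^6 cells/mL in binding buffer. Stained 15 min in the dark at room temperature with annexin V-FITC and propidium iodide. 1 × 10^4 cells read by flow cytometry (FL1, FL3).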

HSC-2 [6] = test: Cell cycle arrest in human HSC2 cells irradiated with 4.1 J/cm^2 broad spectrum light assessed as accumulation at sub-G1 phase at 0.25 uM after 4 hrs by flow cytometry relative to control; format: functional
Outline: (§4)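 HSC-2 cells given compound for 2 h, then irradiated with broad-spectrum light (or kept dark). Floating plus trypsinized adherent cells collected at set times after irradiation. Fixed in 70% ice-cold ethanol overnight at 4 °C, then stained 30 min with 20 μg/mL RNase A and 1 μM SYTOX Green. 1 × 10^4 cells read by flow cytometry (488 nm laser, FL1 530/30).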

HSC-2 [7] = test: Cell cycle arrest in human HSC2 cells in dark assessed as accumulation at sub-G1 phase at 0.25 uM after 12 hrs by flow cytometry relative to control; format: functional; outline: as §4
[8] = Cellular uptake in human HSC2 cells assessed as intracellular localization in to nuclear membrane at 100 nM by spinning disk confocal microscopy; format: ADME, cell-based; details: hsc-2, 0.1 µM; outline: as §1
HSC-2 [9] = test: Cell cycle arrest in human HSC2 cells irradiated with 4.1 J/cm^2 broad spectrum light assessed as accumulation at G2/M phase at 0.25 uM after 12 hrs by flow cytometry relative to control; format: functional; outline: as §4
HSC-2 [10] = test: Induction of apoptosis in human HSC2 cells irradiated with 4.1 J/cm^2 broad spectrum light assessed as apoptotic cells at 0.5 uM after 16 hrs of irradiation by annexin V-FITC staining; format: functional; outline: as §3
HSC-2 [11] = test: Cell cycle arrest in human HSC2 cells irradiated with 4.1 J/cm^2 broad spectrum light assessed as accumulation at G1 phase at 0.25 uM after 2 hrs by flow cytometry relative to control; format: functional; outline: as §4
[12] = Cellular uptake in human HSC2 cells assessed as intracellular localization in to lysosome labeled with lyso-tracker DND22 dye at 100 nM by spinning disk confocal microscopy; format: ADME, cell-based; details: hsc-2, 0.1 µM; outline: as §1
HSC-2 [13] = test: Induction of apoptosis in human HSC2 cells irradiated with 4.1 J/cm^2 broad spectrum light assessed as apoptotic cells at 0.5 uM after 4 hrs of irradiation by annexin V-FITC staining; format: functional; outline: as §3
HSC-2 [14] = test: Cell cycle arrest in human HSC2 cells irradiated with 4.1 J/cm^2 broad spectrum light assessed as accumulation at G2/M phase at 0.25 uM after 6 hrs by flow cytometry relative to control; format: functional; outline: as §4
HSC-2 [15] = test: Induction of apoptosis in human HSC2 cells irradiated with 4.1 J/cm^2 broad spectrum light assessed as apoptotic cells at 0.5 uM after 24 hrs of irradiation by annexin V-FITC staining; format: functional; outline: as §3
HSC-2 [16] = test: Induction of apoptosis in human HSC2 cells irradiated with 4.1 J/cm^2 broad spectrum light assessed as viable cells at 0.5 uM after 4 hrs of irradiation by annexin V-FITC staining; format: functional; details: HSC-2, light or radiation study, read-out: Activity; outline: as §3
HSC-2 [17] = test: Cell cycle arrest in human HSC2 cells irradiated with 4.1 J/cm^2 broad spectrum light assessed as accumulation at G2/M phase at 0.25 uM after 8 hrs by flow cytometry relative to control; format: functional; outline: as §4
HSC-2 [18] = test: Cell cycle arrest in human HSC2 cells irradiated with 4.1 J/cm^2 broad spectrum light assessed as accumulation at sub-G1 phase at 0.25 uM after 12 hrs by flow cytometry relative to control; format: functional; outline: as §4
HSC-2 [19] = test: Cell cycle arrest in human HSC2 cells irradiated with 4.1 J/cm^2 broad spectrum light assessed as accumulation at G1 phase at 0.25 uM after 12 hrs by flow cytometry relative to control; format: functional; outline: as §4
HSC-2 [20] = test: Cell cycle arrest in human HSC2 cells irradiated with 4.1 J/cm^2 broad spectrum light assessed as accumulation at G1 phase at 0.25 uM after 8 hrs by flow cytometry relative to control; format: functional; outline: as §4
HSC-2 [21] = test: Induction of apoptosis in human HSC2 cells in dark assessed as apoptotic cells at 0.5 uM after 24 hrs by annexin V-FITC staining; format: functional; outline: as §3
HSC-2 [22] = test: Induction of apoptosis in human HSC2 cells in dark assessed as viable cells at 0.5 uM after 4 hrs of irradiation by annexin V-FITC staining; format: functional; details: HSC-2, light or radiation study, read-out: Activity; outline: as §3
HSC-2 [23] = test: Cell cycle arrest in human HSC2 cells irradiated with 4.1 J/cm^2 broad spectrum light assessed as accumulation at sub-G1 phase at 0.25 uM after 8 hrs by flow cytometry relative to control; format: functional; outline: as §4
Gallus gallus = species on record: Gallus gallus; test: Antiangiogenic activity against chicken chorioallantoic membrane irradiated with 20 to 40 J/cm^2 assessed as induction of vascular occlusion at 3.5 to 7 nmol/embryo; format: functional, tissue-based
Outline: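 Fertilized chicken eggs incubated at 37 °C, 65% humidity. On EDD-9, single iv bolus into the main CAM vessel in cremophor EL 5%, EtOH 5% in saline. One minute later, a 0.02 cm2 site with 5–100 μm vessels irradiated at 510–560 nm, 40 mW/cm2 (or left dark). After 24 h, FITC-dextran/Indian ink angiography and damage scoring per Lange et al.; at least 10 embryos, mean ± SEM.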

HSC-2 [24] = test: Phototoxicity against human HSC2 cells irradiated with 4.1 J/cm^2 broad spectrum light treated 2 hrs before irradiation measured after 24 hrs by MTT assay; format: functional, cell-based; details: HSC-2, light or radiation study; outline: as §2
HSC-2 [25] = test: Cell cycle arrest in human HSC2 cells irradiated with 4.1 J/cm^2 broad spectrum light assessed as accumulation at G1 phase at 0.25 uM after 6 hrs by flow cytometry relative to control; format: functional; outline: as §4

In the case of `CC1=C(I)C(C)=[N+]2C1=C(CCC(=O)O)c1c(C)c(I)c(C)n1[B-]2(F)F`, the Drug uptake [1] is reported as “Active”, the IC50 (HSC-2 [2]) is reported as over 100000 nM and the IC50 [3] is reported as 570 nM. It also gave an IC50 [4] of 55800 nM, a viability at 0.5 µM (HSC-2 [5]) of 10.1% and an Activity (HSC-2 [6]) of 3.7%. The Activity (HSC-2 [7]) was 3.8%, the Activity [8] was “Not Active” and the Activity (HSC-2 [9]) was 26%. The Activity (HSC-2 [10]) was 47.4%, the Activity (HSC-2 [11]) was 46.3% and the Drug uptake [12] was “Active”. The Activity (HSC-2 [13]) was 8.7%, the Activity (HSC-2 [14]) was 55.5% and the Activity (HSC-2 [15]) was 89.9%. The viability at 0.5 µM (HSC-2 [16]) was 91.3%, the Activity (HSC-2 [17]) was 48.8% and the Activity (HSC-2 [18]) was 10.6%. For the same compound, the Activity (HSC-2 [19]) was 44.1%, the Activity (HSC-2 [20]) was 30.3% and the Activity (HSC-2 [21]) was 3%. For the same compound, the viability at 0.5 µM (HSC-2 [22]) was 97%, the Activity (HSC-2 [23]) was 4.4% and the Activity (Gallus gallus) was “Active”. It also gave an IC50 (HSC-2 [24]) of 100 nM and an Activity (HSC-2 [25]) of 26.4%.
